In the EternaBench riboswitch data:

Test system: MS2 coat protein
Assay: apparent Kd, MS2 coat protein; higher = weaker binding; RNA-MaP array; FMN 200 µM where present
Method in brief: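 Each design was made on Illumina sequencing-chip clusters by stalled E. coli RNA polymerase and titrated with SNAP-549-labelled MS2 coat protein from 0.7 or 1.5 nM, doubling to 3 µM, in the absence and then the presence of constant ligand. The buffer was 100 mM Tris-HCl pH 7.5, 80 mM KCl, 4 mM MgCl2, BSA, DTT, yeast tRNA and Tween-20. The apparent Kd is the median of filtered per-cluster fits of binding curves, with green signal normalised to red-channel RNA signal and control-cluster median Fmax.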

[1] = designed as: ON switch for flavin mononucleotide, no ligand
[2] = ligand present: flavin mononucleotide, designed as: ON switch for flavin mononucleotide
[3] = designed as: OFF switch for flavin mononucleotide, no ligand
[4] = ligand present: flavin mononucleotide, designed as: OFF switch for flavin mononucleotide

GUAGCAUACCGAGGAUAUUCAGGGCGUGGAUAUACAUGAGGAUCACCCAUGUGGCGGAAGCCUAGGGAGAAGGCGGGCUGCUUC
apparent Kd [1]: 24.6 nM
apparent Kd [2]: 19.9 nM

UUAUUUUUACAGAAGGUUUAAUAAUAUGUAUGAGAAGGAUAUGUAACAUGAGGAUCACCCAUGUUUUAUCUAUAUGAGGAUCAU
apparent Kd [3]: 6.69 nM
apparent Kd [4]: 6.88 nM

UGUGUCAUCGAGAAGGCCUCAACAUGAGGAUCACCCAUGUUGUAAUAUGGGAGGAUAUCGAUGAUACAGCUACGUUUCGUAGCA
apparent Kd [1]: 19 nM
apparent Kd [2]: 6.11 nM

CUGGUGUUAGGAUAUUCGAGGCUGCCUCGGAGACGAGGGUAGGAGAAGGGACAUGAGGAUCACCCAUGUGCUCC
apparent Kd [3]: 34.4 nM
apparent Kd [4]: 37.6 nM

AUGGAUAUCACAGGAUAUGCCAGGGAUACCCUGGCAGAAGGGUGAUCCAUCCUAUGUAAAUACAUGAGGAUCACCCAUGUGUCC
apparent Kd [1]: 51.7 nM
apparent Kd [2]: 43.6 nM

GCCAGGCGAGGAUAUGCGAGGUAGCCUUUGUCCGGAUACUGACAUGAGGAUCACCCAUGUAGAAGGUGCCUAGG
apparent Kd [3]: 70.2 nM
apparent Kd [4]: 258 nM

GUGAGACAUGAGGAUCACCCAUGUCAGGAUAUGAUACUAUGUACUUCGGUACAUAGUAUCAGAAGGGACAGUGA
apparent Kd [3]: 53.6 nM
apparent Kd [4]: 66.7 nM

GUGCCUAACUAGAAGGCAGUGUGCAAAGCAUUCUGAGGAUAUGGGUUCCGGAAACGGACAUGAGGAUCACCCAUGUGGCACAAA
apparent Kd [1]: 424 nM
apparent Kd [2]: 26.7 nM

AUUUAAAAGUCAGGAUAUGGUAGAUUAUUCUUAUCAGAAGGGAUUAUUAUACUCAAGUACAUGAGGAUCACCCAUGUUAAAUCA
apparent Kd [1]: 18.1 nM
apparent Kd [2]: 10.2 nM

GGUUGACAAAGUCAACCUAAACGAACAUGAGGAUCACCCAUGUAGGAUAUGCUACUCAAAGAGUAGCAGAAGGACAUGUGCCUU
apparent Kd [3]: 37.6 nM
apparent Kd [4]: 273 nM

UAUUAAUGCAAGGAUAUGCUUUUAAUUUUUUUUGCAGAAGGUGCAACAUGAGGAUCACCCAUGUUUCAGGGUAU
apparent Kd [3]: 42.1 nM
apparent Kd [4]: 57.6 nM

UAUAUAUAGUAAGGAUAUGUAUAUAUUCUAUAAACAGAAGGUACUGACAUGAGGAUCACCCAUGUUUUAGUGUGGGCAUGUAGA
apparent Kd [3]: 33.9 nM
apparent Kd [4]: 30.5 nM

AUCAGCUCGUCAGGAUAUACGUCACUGCGUCAGCAGUGUGGUAAGAUCACAUGAGGAUCACCCAUGUAGAAGGGACGAGCUGAA
apparent Kd [3]: 14.3 nM
apparent Kd [4]: 267 nM

UAUUUACGAGGAUAUCGUUUUUUUCACAUGAGGAUCACCCAUGUUGUUUAUGUUGCGUUGCGAGAAGGCGUUUGUU
apparent Kd [3]: 31.1 nM
apparent Kd [4]: 23 nM

UUAAUUAAUUAAUUAUACAUGAGGAUCACCCAUGUAAGUGAUCAGGAUAUCAGCUCGAAUAGAGCUGAGAAGGGAUCCAUGUAA
apparent Kd [1]: 117 nM
apparent Kd [2]: 83 nM

GUAUUGAGAUAAGGAUAUAAGUCUAUGACAUGAGGAUCACCCAUGUGUGUUUUAGAAGGUAUUUCGGUAAUAUUGUUACAGUAA
apparent Kd [1]: 17.7 nM
apparent Kd [2]: 9.95 nM

AGGUAACAUGAGGAUCACCCAUGUCAGGAUAUCAUAAAGAUUAGAUUAGAGAAGAGGUUGAGAAGGGACUAUAU
apparent Kd [3]: 44.9 nM
apparent Kd [4]: 38.4 nM

AUUUAACAUGAGGAUCACCCAUGUGAGGAUAUGUCCAUAUUCGGCAAAUCGGAUAUGGACAGAAGGCACACCGG
apparent Kd [3]: 105 nM
apparent Kd [4]: 194 nM

UUGGUAUUUGUAGGAUAUCUGUCGCCACCGUGUGGAGAAGGACGAACAUGAGGAUCACCCAUGUAUCAUGGUGUGGGCUUUCCU
apparent Kd [3]: 104 nM
apparent Kd [4]: 99.7 nM

CACACAUGAGGAUCACCCAUGUCGUGGGCGGAAAACUGUGCACAGGAUAUGGUGAAGGCAACUCACCAGAAGGGUGGUCAGGGA
apparent Kd [1]: 113 nM
apparent Kd [2]: 55 nM

GUAGCAUGCCAAGGAUAUUCAUAUAGUAGGCAAACAUGAGGAUCACCCAUGUAGUGAGAGCCCUGGGAGAAGGUGGGAUGCUAC
apparent Kd [1]: 17.9 nM
apparent Kd [2]: 16.1 nM

AGUAUGCACGCAGGAUAUACAUGAGGAUCACCCAUGUGGAACAGUGUAGUACUAGUUGAUCCUCAGUAGAAGGGCGGUCAAAUA
apparent Kd [3]: 47.8 nM
apparent Kd [4]: 42.7 nM

GCACGGUAUGUAGGAUAUGCAUAGCAUUGCUAUGCAGAAGGACAUGAGGAUCACCCAUGUAUGUAUUCCAUACUAAUCCCGUGG
apparent Kd [3]: 5.38 nM
apparent Kd [4]: 5.72 nM

GUGUACAGAGGAUAUACAUAAGCUAGGAAACUAGCAUCCUCACAUGAGGAUCACCCAUGUAGAAGGCUGUACAC
apparent Kd [3]: 305 nM
apparent Kd [4]: 19.6 nM

GGAAGACAAAGUCUUCCAUUACGAACAUGAGGAUCACCCAUGUAGGAUAUGCUACUCAAAGAGUAGCAGAAGGACAUGUGUCUU
apparent Kd [3]: 27.4 nM
apparent Kd [4]: 120 nM

GUUAGGCAUGUAGGAUAUCCAUUGCGUCGCGUUGGAGAAGGGCAGCACACAUGAGGAUCACCCAUGUGGUCUCCCAUGAUGUGU
apparent Kd [3]: 215 nM
apparent Kd [4]: 254 nM

ACAUGAGGAUCACCCAUGUGGAGUGAAGAAGGUGGUUACUUAAGACUCUUCCAUGUACUUAGGACUGAGGAUAUUCUAAUAUUU
apparent Kd [1]: 53.8 nM
apparent Kd [2]: 30.5 nM

GGGUACAUCGGAGGAUAUCAUGUAAGUACAUGAGGAUCACCCAUGUCGAUGGAGACAUCGGAGAUUGAGAAGGCCGAUGUACCG
apparent Kd [1]: 152 nM
apparent Kd [2]: 8.71 nM

AUCAGCUCGUCAGGAUAUACGUCACUGCGUCAGCAGUGUGGUAAGCUCACAUGAGGAUCACCCAUGUAGAAGGGACGAGCUGAU
apparent Kd [3]: 6.48 nM
apparent Kd [4]: 22.9 nM

CGAUGGCAUGUAGGAUAUCGAGCUCAAAGAGCUCGAGAAGGACAUGAGGAUCACCCAUGUGCUCACAGACAGUGAGCGCUAUCG
apparent Kd [3]: 31.2 nM
apparent Kd [4]: 156 nM

AGCGAGAUAGGCAAGGAUAUGCUGGGUUUCACAUGAGGAUCACCCAUGUCAUAGGUAAUGUCCGAGCAGAAGGUGCAUUCUCUUU
apparent Kd [1]: 171 nM
apparent Kd [2]: 21.7 nM

AGGUGACAUGAGGAUCACCCAUGUAAGGAUAUACGGUUAGUGGAGAGUUGGAAGAGAGGUAGAAGGUACGGAGC
apparent Kd [3]: 288 nM
apparent Kd [4]: 137 nM

UACGAAUACCCUCGUCGGCUGAAUCCAGAAGGACCACAUGAGGAUCACCCAUGUCGAAGAUAAAGGUAGGAUAUGGAGUGCCUA
apparent Kd [1]: 119 nM
apparent Kd [2]: 23.9 nM

AACUAUGAAUUGAUAGUGUCUGACAGAAGGCAAUAGGUUGUGACCGACAUGAGGAUCACCCAUGUUGAGGAUAUGUCUAGCUAC
apparent Kd [3]: 53.2 nM
apparent Kd [4]: 366 nM

GUUUGGAGUGGAGGAUAUGCGGACGAACGAUAAGCAGAAGGCCACAUGAGGAUCACCCAUGUCGGCUGUGCCGGGUGGUUGACG
apparent Kd [3]: 41.6 nM
apparent Kd [4]: 50.8 nM

ACAAAGUGAGGAUAUGCUUUUAUUUAUUAUUAUUAUUAUUUGCAGAAGGCACAUGAGGAUCACCCAUGUAAGAA
apparent Kd [3]: 32.9 nM
apparent Kd [4]: 25.5 nM
